System: U2OS
Assay: Multiplex assay against U2OS
Format: toxicity, cell-based
Settings: human
Procedure, shortened: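 Tubulin, mitochondrial-mass and membrane-permeability phenotypes are per cents of healthy-nucleus cells. Cells were gated by CellPathfinder machine learning into Hoechst high-intensity objects or normal cells, normal cells into healthy, pyknosed or fragmented nuclei, and pyknosed cells into mitotic or apoptotic. Before that, live cells stained at seeding with Hoechst33342, BioTracker Green Microtubule Cytoskeleton Dye, MitoTracker Red and Annexin V Alexa Fluor 680 were imaged on a CQ1 microscope at 37°C and 5% CO2 after compound addition.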

[1] = 12 h, 1 µM, compound concentration 1 uM, replicate 1
[2] = 12 h, 1 µM, compound concentration 1 uM, replicate 2
[3] = 12 h, 10 µM, compound concentration 10 uM, replicate 1
[4] = 12 h, 10 µM, compound concentration 10 uM, replicate 2
[5] = 24 h, 1 µM, compound concentration 1 uM, replicate 1
[6] = 24 h, 1 µM, compound concentration 1 uM, replicate 2
[7] = 24 h, 10 µM, compound concentration 10 uM, replicate 1
[8] = 24 h, 10 µM, compound concentration 10 uM, replicate 2
[9] = 48 h, 1 µM, compound concentration 1 uM, replicate 1
[10] = 48 h, 1 µM, compound concentration 1 uM, replicate 2
[11] = 48 h, 10 µM, compound concentration 10 uM, replicate 1
[12] = 48 h, 10 µM, compound concentration 10 uM, replicate 2

Structure (SMILES): Cc1ccc(-c2ccc(F)cc2COc2ccc(CCC(=O)O)cc2)cc1
- Population Apoptotic (%) [1]: 75%
- Population Fragmented Nuclei (%) [1]: 22%
- Population Healthy Nuclei (%) [1]: 71%
- Population Mitotic Cells (%) [1]: 25%
- Population Normal (%) [1]: 97%
- Population Pyknosed Nuclei (%) [1]: 5%
- Total Cell Count [1]: 277
- Population Apoptotic (%) [2]: 100%
- Population Fragmented Nuclei (%) [2]: 17%
- Population Healthy Nuclei (%) [2]: 74%
- Population Mitotic Cells (%) [2]: 0%
- Population Pyknosed Nuclei (%) [2]: 8%
- Total Cell Count [2]: 135
- Population Apoptotic (%) [3]: 75%
- Population Fragmented Nuclei (%) [3]: 31%
- Population Healthy Nuclei (%) [3]: 61%
- Population Mitotic Cells (%) [3]: 25%
- Population Normal (%) [3]: 98%
- Population Pyknosed Nuclei (%) [3]: 6%
- Total Cell Count [3]: 238
- Population Apoptotic (%) [4]: 83%
- Population Fragmented Nuclei (%) [4]: 14%
- Population Healthy Nuclei (%) [4]: 75%
- Population Mitotic Cells (%) [4]: 16%
- Population Normal (%) [4]: 97%
- Population Pyknosed Nuclei (%) [4]: 10%
- Total Cell Count [4]: 123
- Population Apoptotic (%) [5]: 90%
- Population Fragmented Nuclei (%) [5]: 21%
- Population Healthy Nuclei (%) [5]: 69%
- Population Mitotic Cells (%) [5]: 10%
- Population Normal (%) [5]: 97%
- Population Pyknosed Nuclei (%) [5]: 9%
- Total Cell Count [5]: 340
- Population Apoptotic (%) [6]: 100%
- Population Fragmented Nuclei (%) [6]: 20%
- Population Healthy Nuclei (%) [6]: 70%
- Population Mitotic Cells (%) [6]: 0%
- Population Normal (%) [6]: 98%
- Population Pyknosed Nuclei (%) [6]: 8%
- Total Cell Count [6]: 175
- Population Apoptotic (%) [7]: 94%
- Population Fragmented Nuclei (%) [7]: 26%
- Population Healthy Nuclei (%) [7]: 67%
- Population Mitotic Cells (%) [7]: 5%
- Population Normal (%) [7]: 98%
- Population Pyknosed Nuclei (%) [7]: 5%
- Total Cell Count [7]: 295
- Population Apoptotic (%) [8]: 93%
- Population Fragmented Nuclei (%) [8]: 22%
- Population Mitotic Cells (%) [8]: 6%
- Population Normal (%) [8]: 97%
- Population Pyknosed Nuclei (%) [8]: 9%
- Total Cell Count [8]: 160
- Population Apoptotic (%) [9]: 89%
- Population Fragmented Nuclei (%) [9]: 17%
- Population Healthy Nuclei (%) [9]: 74%
- Population Mitotic Cells (%) [9]: 10%
- Population Normal (%) [9]: 97%
- Population Pyknosed Nuclei (%) [9]: 8%
- Total Cell Count [9]: 487
- Population Apoptotic (%) [10]: 95%
- Population Fragmented Nuclei (%) [10]: 15%
- Population Healthy Nuclei (%) [10]: 75%
- Population Mitotic Cells (%) [10]: 5%
- Total Cell Count [10]: 242
- Population Apoptotic (%) [11]: 87%
- Population Fragmented Nuclei (%) [11]: 21%
- Population Healthy Nuclei (%) [11]: 70%
- Population Mitotic Cells (%) [11]: 12%
- Population Normal (%) [11]: 97%
- Population Pyknosed Nuclei (%) [11]: 7%
- Total Cell Count [11]: 421
- Population Apoptotic (%) [12]: 88%
- Population Fragmented Nuclei (%) [12]: 16%
- Population Healthy Nuclei (%) [12]: 72%
- Population Mitotic Cells (%) [12]: 11%
- Population Normal (%) [12]: 98%
- Total Cell Count [12]: 236
